ChEMBL document CHEMBL3603839, “Synthesis and antiproliferative activity of new bioconjugates of Salinomycin with amino acid esters” (Bioorg Med Chem Lett, 2015)

What was measured:
LoVo [1] = experiment: Resistant index, ratio of IC50 for human LoVo/DX cells to IC50 for LoVo cells; format: functional
Outline: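 Resistance index was calculated from IC50 values obtained in the doxorubicin-resistant LoVo/DX subline and the parental LoVo line. RI 0–2 is classed as sensitive, 2–10 as moderately sensitive, and above 10 as strongly resistant.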

BALB/3T3 = experiment: Antiproliferative activity against mouse BALB/3T3 cells after 72 hrs; format: cell-based; conditions: BALB/3T3, 72 h
Outline: (§1)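 IC50 values (mean ± SD) were measured against human colon adenocarcinoma LoVo cells, their doxorubicin-resistant LoVo/DX subline, MV4-11 cells, and normal murine embryonic fibroblasts (BALB/3T3).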

[2] = Antiproliferative activity against doxorubicin-resistant human LoVo/DX cells after 72 hrs; format: functional, cell-based; outline: as §1
[3] = Selectivity index, ratio of IC50 for mouse BALB/3T3 cells to IC50 for human LoVo/DX cells; format: functional
Outline: (§2)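 Selectivity index is the IC50 in normal BALB/3T3 fibroblasts divided by the IC50 in the respective cancer line. SI above 1.0 is taken as a favourable value.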

MV4-11 [4] = experiment: Selectivity index, ratio of IC50 for mouse BALB/3T3 cells to IC50 for human MV4-11 cells; format: functional; outline: as §2
MV4-11 [5] = experiment: Antiproliferative activity against human MV4-11 cells after 72 hrs; format: functional, cell-based; conditions: MV4-11, 72 h; outline: as §1
LoVo [6] = experiment: Selectivity index, ratio of IC50 for mouse BALB/3T3 cells to IC50 for human LoVo cells; format: functional; outline: as §2
LoVo [7] = experiment: Antiproliferative activity against human LoVo cells after 72 hrs; format: functional, cell-based; outline: as §1
[8] = Ratio of cisplatin IC50 to compound IC50 for doxorubicin-resistant human LoVo/DX cells; format: functional
[9] = Ratio of doxorubicin IC50 to compound IC50 for doxorubicin-resistant human LoVo/DX cells; format: functional

| Compound | Ratio IC50 (LoVo [1]) | IC50 (BALB/3T3) [µM] | IC50 [2] [µM] | Ratio IC50 [3] | Ratio IC50 (MV4-11 [4]) | IC50 (MV4-11 [5]) [µM] | Ratio IC50 (LoVo [6]) | IC50 (LoVo [7]) [µM] | Ratio IC50 [8] | Ratio IC50 [9] |
| --- | --- | --- | --- | --- | --- | --- | --- | --- | --- | --- |
| CC[C@@H](C(=O)[C@@H](C)[C@@H](O)[C@H](C)[C@@H]1O[C@@H]([C@@H](CC)C(=O)N[C@@H](Cc2ccc(O)cc2)C(=O)OC)CC[C@@H]1C)[C@H]1O[C@]2(C=C[C@@H](O)[C@]3(CC[C@@](C)([C@H]4CC[C@](O)(CC)[C@H](C)O4)O3)O2)[C@H](C)C[C@@H]1C | 0.48 | 43.4 | 7.12 | 6.09 | 12.22 | 3.55 | 2.95 | 14.7 | – | – |
| CC[C@@H](C(=O)[C@@H](C)[C@@H](O)[C@H](C)[C@@H]1O[C@@H]([C@@H](CC)C(=O)NCC(=O)OC)CC[C@@H]1C)[C@H]1O[C@]2(C=C[C@@H](O)[C@]3(CC[C@@](C)([C@H]4CC[C@](O)(CC)[C@H](C)O4)O3)O2)[C@H](C)C[C@@H]1C | 0.74 | 42.5 | 3.93 | 10.81 | 11.64 | 3.65 | 8.03 | 5.29 | – | – |
| CC[C@@H](C(=O)[C@@H](C)[C@@H](O)[C@H](C)[C@@H]1O[C@@H]([C@@H](CC)C(=O)N[C@@H](Cc2ccccc2)C(=O)OC)CC[C@@H]1C)[C@H]1O[C@]2(C=C[C@@H](O)[C@]3(CC[C@@](C)([C@H]4CC[C@](O)(CC)[C@H](C)O4)O3)O2)[C@H](C)C[C@@H]1C | 1 | 17 | 3.49 | 4.87 | 5.89 | 2.89 | 4.87 | 3.49 | – | – |
| CC[C@@H](C(=O)[C@@H](C)[C@@H](O)[C@H](C)[C@@H]1O[C@@H]([C@@H](CC)C(=O)N[C@@H](CO)C(=O)OC)CC[C@@H]1C)[C@H]1O[C@]2(C=C[C@@H](O)[C@]3(CC[C@@](C)([C@H]4CC[C@](O)(CC)[C@H](C)O4)O3)O2)[C@H](C)C[C@@H]1C | 0.44 | 40.1 | 7.77 | 5.16 | 6.9 | 5.81 | 2.27 | 17.7 | – | – |
| COc1cccc2c1C(=O)c1c(O)c3c(c(O)c1C2=O)C[C@@](O)(C(=O)CO)C[C@@H]3O[C@H]1C[C@H](N)[C@H](O)[C@H](C)O1 [DOXORUBICIN] | 80.67 | 0.31 | 7.26 | 0.04 | 6.2 | 0.05 | 3.44 | 0.09 | – | – |
| CC[C@@H](C(=O)[C@@H](C)[C@@H](O)[C@H](C)[C@@H]1O[C@@H]([C@@H](CC)C(=O)N[C@@H](Cc2cnc[nH]2)C(=O)OC)CC[C@@H]1C)[C@H]1O[C@]2(C=C[C@@H](O)[C@]3(CC[C@@](C)([C@H]4CC[C@](O)(CC)[C@H](C)O4)O3)O2)[C@H](C)C[C@@H]1C | 0.23 | 37 | 0.85 | 43.54 | 46.26 | 0.8 | 10.08 | 3.67 | 3 | 9 |
| CC[C@@H](C(=O)[C@@H](C)[C@@H](O)[C@H](C)[C@@H]1O[C@@H]([C@@H](CC)C(=O)O)CC[C@@H]1C)[C@H]1O[C@]2(C=C[C@@H](O)[C@]3(CC[C@@](C)([C@H]4CC[C@](O)(CC)[C@H](C)O4)O3)O2)[C@H](C)C[C@@H]1C [SALINOMYCIN] | 1.11 | – | 0.59 | 47.05 | 84.12 | 0.33 | 52.38 | 0.53 | – | – |
